ChEMBL document CHEMBL4825685, “Structure activity relationship (SAR) study identifies a quinoxaline urea analog that modulates IKKβ phosphorylation for pancreatic cancer therapy” (Eur J Med Chem, 2021)
One block for each molecule: values may come before it. Activity calls are given as the source filed them. No cut-off for these calls is given here.

Assays:
[1] = Oral bioavailability in CD1 mouse at 20 mg/kg measured up to 24 hrs measured by LC/MS-MS analysis; type: ADME, organism-based; conditions: in vivo
Outline: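 %F taken from oral (20 mg/kg, DMSO:PEG400:H2O 1:4:5) and intravenous (10 mg/kg, DMSO:PEG400:H2O 1:5:4) AUC0-∞. Plasma sampled from 0.083 to 24 h and quantified by LC/MS/MS with a carbamazepine internal standard. Non-compartmental analysis.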

[2] = MRT (0 to infinity) in CD1 mouse at 20 mg/kg, po measured up to 24 hrs measured by LC/MS-MS analysis; type: ADME, organism-based; conditions: in vivo
Outline: (§1)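 Oral 20 mg/kg given in DMSO:PEG400:H2O 1:4:5. Mice killed at 0.083, 0.25, 0.5, 1, 2, 4, 8 and 24 h and plasma analysed by LC/MS/MS with a carbamazepine internal standard. Parameters derived by non-compartmental analysis.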

[3] = Cmax in CD1 mouse at 20 mg/kg, po measured up to 24 hrs measured by LC/MS-MS analysis; type: ADME, organism-based; design: route oral, dose 20 mg/kg, time <=24; conditions: in vivo; outline: as §1
[4] = Half life in CD1 mouse at 20 mg/kg, po measured up to 24 hrs measured by LC/MS-MS analysis; type: ADME, organism-based; conditions: in vivo; outline: as §1
MIA PaCa-2 [5] = assay: Induction of apoptosis in human MIA PaCa-2 cells assessed as increase in caspase 3/7 activation at 10 uM incubated for 24 hrs by Caspase-Glo assay; type: functional, cell-based
Outline: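 MiaPaCa2 cells (2.5 × 10⁴/well) attached overnight, then treated 24 h at 0.1% final DMSO. alamarBlue added at 21 h for 3 h and fluorescence read at 560/590. Caspase-Glo luminescence read 2 h later. Luminescence ×100/fluorescence normalized to DMSO average, n = 3.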

[6] = AUC (0 to infinity) in CD1 mouse at 20 mg/kg, po measured up to 24 hrs measured by LC/MS-MS analysis; type: ADME, organism-based; design: route oral, dose 20 mg/kg, time <=24; conditions: in vivo; outline: as §1
[7] = Tmax in CD1 mouse at 20 mg/kg, po measured up to 24 hrs measured by LC/MS-MS analysis; type: ADME, organism-based; conditions: in vivo; outline: as §1
[8] = AUClast in CD1 mouse at 20 mg/kg, po measured up to 24 hrs measured by LC/MS-MS analysis; type: ADME, organism-based; design: route oral, dose 20 mg/kg, time <=24; conditions: in vivo; outline: as §1
[9] = biological target: T1, Inhibitor of nuclear factor kappa-B kinase subunit beta (Homo sapiens, UniProt O14920); assay: Inhibition of TNFalpha-induced IKKbeta mediated NF-kappaB activation in human Pancreatic cancer cells by luciferase reporter gene assay; design: species or system Pancreatic cancer cell
T1 sequence (O14920 whole entry): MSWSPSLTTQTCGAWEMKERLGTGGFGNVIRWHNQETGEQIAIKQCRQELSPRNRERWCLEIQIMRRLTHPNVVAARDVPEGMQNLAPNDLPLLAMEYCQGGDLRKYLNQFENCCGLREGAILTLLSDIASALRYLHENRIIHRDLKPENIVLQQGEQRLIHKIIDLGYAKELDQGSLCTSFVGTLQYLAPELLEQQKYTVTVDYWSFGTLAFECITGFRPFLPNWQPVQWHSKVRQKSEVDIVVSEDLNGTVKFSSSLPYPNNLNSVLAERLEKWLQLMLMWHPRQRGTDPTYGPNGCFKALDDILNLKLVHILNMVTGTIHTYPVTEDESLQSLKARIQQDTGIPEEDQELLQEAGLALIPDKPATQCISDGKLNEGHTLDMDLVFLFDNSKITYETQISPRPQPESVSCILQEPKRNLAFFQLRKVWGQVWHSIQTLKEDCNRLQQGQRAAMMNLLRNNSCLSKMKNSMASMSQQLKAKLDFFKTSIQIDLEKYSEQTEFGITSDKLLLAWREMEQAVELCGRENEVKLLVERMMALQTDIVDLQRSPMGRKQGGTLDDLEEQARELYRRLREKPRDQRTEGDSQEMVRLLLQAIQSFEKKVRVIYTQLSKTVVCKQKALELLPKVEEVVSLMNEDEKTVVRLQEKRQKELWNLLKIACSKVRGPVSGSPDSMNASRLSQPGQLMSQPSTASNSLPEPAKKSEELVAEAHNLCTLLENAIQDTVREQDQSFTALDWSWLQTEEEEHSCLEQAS

MIA PaCa-2 [10] = assay: Antitumor activity against human MIA PaCa-2 cells xenografted in Foxn1nu athymic nude mouse assessed as reduction in tumor volume at 15 mg/kg, ip administered every 3 days for 4 weeks by digital caliper method relative to control; type: functional; design: scale not given: the % may be the effect or the level left
Outline: (§2)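 MiaPaCa2 cells (2.5 × 10⁶, mixed 2:1 with Matrigel) implanted subcutaneously in left flank; randomised 20 days later (n = 6/group). Gemcitabine 15 mg/kg i.p. every 72 h against vehicle (100 µl daily orally). Tumour volume measured every 3 days by caliper as 1/2 × length × width² (mm³); mice sacrificed after 27th treatment day and tumours weighed; unpaired Student's t-test.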

MIA PaCa-2 [11] = assay: Antitumor activity against human MIA PaCa-2 cells xenografted in Foxn1nu athymic nude mouse assessed as reduction in tumor weight at 15 mg/kg, ip administered every 3 days for 4 weeks […]; type: functional; design: scale not given: the % may be the effect or the level left; outline: as §2
[12] = Antiproliferative activity against human T3M4 cells assessed as growth inhibition after 72 hrs by PrestoBlue dye based fluorescence assay; type: functional
[13] = Volume of distribution at steady state in CD1 mouse at 10 mg/kg, iv measured up to 24 hrs measured by LC/MS-MS analysis; type: ADME, organism-based; conditions: in vivo, read-out: Vdss
Outline: (§3)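 Single intravenous 10 mg/kg dose in DMSO:PEG400:H2O 1:5:4. Mice killed at 0.083, 0.25, 0.5, 1, 2, 4, 8 and 24 h. Plasma levels measured by LC/MS/MS against a carbamazepine internal standard. Parameters derived by non-compartmental analysis.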

MIA PaCa-2 [14] = assay: Induction of cell death in human MIA PaCa-2 cells measured after 24 hrs by fluorescent microscopy; type: functional, cell-based
Outline: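 MiaPaCa2 cells treated with 5 and 10 µM for 24 h, then stained with calcein-AM plus ethidium homodimer-1 for 30 min. Live and dead cells imaged by fluorescence microscopy. Dead/total cell ratio computed, n = 3. Two-way ANOVA with Bonferroni test.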

MIA PaCa-2 [15] = assay: Antitumor activity against human MIA PaCa-2 cells xenografted in Foxn1nu athymic nude mouse assessed as reduction in tumor volume at 40 mg/kg, po administered for 4 weeks by digital caliper method relative to control; type: functional; design: scale not given: the % may be the effect or the level left
Outline: (§4)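 MiaPaCa2 cells (2.5 × 10⁶, with Matrigel 2:1) implanted s.c. in the left flank. Mice randomized at day 20, n = 6 per group. Compound given orally once daily; gemcitabine 15 mg/kg i.p. every 72 h where combined; vehicle 100 µl orally. Tumors measured by caliper every 3 days (1/2 × L × W²). Tumors weighed after sacrifice after day 27. Unpaired t-test.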

MIA PaCa-2 [16] = assay: Antitumor activity against human MIA PaCa-2 cells xenografted in Foxn1nu athymic nude mouse assessed as reduction in tumor weight at 40 mg/kg, po administered for 4 weeks […] relative to control; type: functional; design: scale not given: the % may be the effect or the level left; outline: as §4
MIA PaCa-2 [17] = assay: Antitumor activity against human MIA PaCa-2 cells xenografted in Foxn1nu athymic nude mouse assessed as reduction in tumor weight at 40 mg/kg, po administered for 4 weeks in combination gemcitabine […]; type: functional; conditions: MIA PaCa-2, po, 672 h; outline: as §4
MIA PaCa-2 [18] = assay: Antitumor activity against human MIA PaCa-2 cells xenografted in Foxn1nu athymic nude mouse assessed as reduction in tumor volume at 40 mg/kg, po administered for 4 weeks in combination gemcitabine by digital caliper method relative to control; type: functional; conditions: MIA PaCa-2, po, 672 h; outline: as §4
[19] = biological target: T2, Inhibitor of nuclear factor kappa-B kinase subunit beta (Homo sapiens) (UniProt O14920); assay: Inhibition of IKKbeta phosphorylation in human Pancreatic cancer cells at 5 uM by Western blot analysis; conditions: Pancreatic cancer cell, time hrs <=24, TDE = time-dependent effect
T2 sequence (whole entry): T1 sequence (O14920 whole entry)
Outline: (§5)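 T3M4 cells treated at 0.5–5.0 µM for 6 h, or at 5 µM for 0.5–24 h. Lysates (40 µg protein) run on 4–20% SDS-PAGE and transferred to PVDF. Blots probed for p-IKKβ and IKKβ with β-actin loading control, chemiluminescent detection.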

[20] = MRT (0 to infinity) in CD1 mouse at 10 mg/kg, iv measured up to 24 hrs measured by LC/MS-MS analysis; type: ADME, organism-based; conditions: in vivo; outline: as §3
[21] = Half life in CD1 mouse at 10 mg/kg, iv measured up to 24 hrs measured by LC/MS-MS analysis; type: ADME, organism-based; conditions: in vivo; outline: as §3
MIA PaCa-2 [22] = assay: Antiproliferative activity against human MIA PaCa-2 cells assessed as growth inhibition after 72 hrs by PrestoBlue dye based fluorescence assay; type: functional
[23] = biological target: T2, Inhibitor of nuclear factor kappa-B kinase subunit beta (Homo sapiens); assay: Inhibition of IKKbeta phosphorylation in human Pancreatic cancer cells measured after 6 hr by Western blot analysis; conditions: Pancreatic cancer cell, dose 0.5-5 µM; outline: as §5
[24] = AUClast in CD1 mouse at 10 mg/kg, iv measured up to 24 hrs measured by LC/MS-MS analysis; type: ADME, organism-based; design: route intravenous, dose 10 mg/kg, time <=24; conditions: in vivo; outline: as §3
MIA PaCa-2 [25] = assay: Antitumor activity against human MIA PaCa-2 cells xenografted in Foxn1nu athymic nude mouse assessed as reduction in proliferation index at 40 mg/kg, po administered for 4 weeks by Ki67 staining based assay; type: functional, organism-based
Outline: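 Same xenograft and dosing design. Formalin-fixed paraffin sections (5 µm) stained with anti-Ki-67. Percentage of Ki-67-positive cells counted in 4 fields per tumor, n = 5. Unpaired t-test.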

[26] = Cmax in CD1 mouse at 10 mg/kg, iv measured up to 24 hrs measured by LC/MS-MS analysis; type: ADME, organism-based; design: route intravenous, dose 10 mg/kg, time <=24; conditions: in vivo; outline: as §3
MIA PaCa-2 [27] = assay: Anti-migration activity in human MIA PaCa-2 cells at 5 uM measured upto 48 hrs by microscopy based wound scratch method; type: functional, cell-based; conditions: time hrs <=48
Mus musculus = assay: In vivo inhibition of IKKbeta in Foxn1nu athymic nude mouse xenografted with human MIA PaCa-2 cells assessed as reduction in p-IKKbeta level at 40 mg/kg, po administered for 4 weeks by immunohistochemistry analysis; type: functional, organism-based
Outline: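 Same xenograft tissue. Paraffin sections antigen-retrieved in citrate pH 6.0 and stained with p-IKKβ antibody overnight at 4 °C, then HRP secondary. Histoscore (0–15) = proportion score × intensity score (0–3), n = 5. Unpaired t-test.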

[28] = AUC (0 to infinity) in CD1 mouse at 10 mg/kg, iv measured up to 24 hrs measured by LC/MS-MS analysis; type: ADME, organism-based; design: route intravenous, dose 10 mg/kg, time <=24; conditions: in vivo; outline: as §3

- bioavailability [1]: 3.1%
- MRT inf [2]: 5.2 h
- Cmax [3]: 300 ng/mL
- half-life [4]: 2 h
- AUC(0-inf) [6]: 1860 ng·h/mL
- Tmax [7]: 2.5 h
- AUC(0-t) at 24 h [8]: 1630 ng·h/mL
- IC50 [9]: 8.4 µM
SMILES: O=C(Nc1ccc(Br)cc1)Nc1ccc2nc(-c3ccco3)c(-c3ccco3)nc2c1
- Activity (MIA PaCa-2 [5]): inactive

SMILES: Nc1ccn([C@@H]2O[C@H](CO)[C@@H](O)C2(F)F)c(=O)n1 [GEMCITABINE]
- Activity (MIA PaCa-2 [10]): 45%
- Activity (MIA PaCa-2 [11]): 45%

SMILES: Cc1cc(NC(=O)Nc2ccc3ncc(-c4cnn(C)c4)nc3c2)ccc1F
- Activity (MIA PaCa-2 [5]): inactive

SMILES: Cn1cc(-c2cnc3ccc(NC(=O)Nc4cccc(C(F)(F)F)c4)cc3n2)cn1
- Activity (MIA PaCa-2 [5]): inactive

- bioavailability [1]: 17.6%
- MRT inf [2]: 6.3 h
- Vd [13]: 2 L/kg
- Cmax [3]: 700 ng/mL
- half-life [4]: 2.5 h
- AUC(0-inf) [6]: 8010 ng·h/mL
- inhibition [19]: Tde
- MRT inf [20]: 4.5 h
- half-life [21]: 2.7 h
- GI50 (MIA PaCa-2 [22]): 2.8 µM
- inhibition [23]: Dose-Dependent Effect
- Tmax [7]: 6 h
- AUC(0-t) at 24 h [24]: 20300 ng·h/mL
- AUC(0-t) at 24 h [8]: 7990 ng·h/mL
- Cmax [26]: 5980 ng/mL
- AUC(0-inf) [28]: 22800 ng·h/mL
- IC50 [9]: 3.3 µM
SMILES: Cn1cc(-c2cnc3ccc(NC(=O)Nc4cccc(C(F)(F)F)c4F)cc3n2)cn1
- GI50 [12]: 1.7 µM
- Activity (MIA PaCa-2 [14]): Dose-Dependent Effect
- Activity (MIA PaCa-2 [15]): 75%
- Activity (MIA PaCa-2 [5]): Active
- Activity (MIA PaCa-2 [16]): 75%
- inhibition in vivo at 40 mg/kg (MIA PaCa-2 [17]): > 90%
- inhibition in vivo at 40 mg/kg (MIA PaCa-2 [18]): > 90%
- Activity (MIA PaCa-2 [25]): Active
- Activity (MIA PaCa-2 [27]): Active
- Activity (Mus musculus): Active

SMILES: Cc1ccc2nc(NCCN)c3ncc(C)n3c2c1
- Activity (MIA PaCa-2 [5]): inactive

SMILES: Cn1cc(-c2cnc3ccc(NC(=O)Nc4cccc(OC(F)(F)F)c4)cc3n2)cn1
- Activity (MIA PaCa-2 [5]): inactive

SMILES: Cn1cc(-c2cnc3ccc(NC(=O)Nc4ccc(F)c(Cl)c4)cc3n2)cn1
- Activity (MIA PaCa-2 [5]): inactive

SMILES: Cn1cc(-c2cnc3ccc(NC(=O)Nc4ccc(F)c(OC(F)(F)F)c4)cc3n2)cn1
- Activity (MIA PaCa-2 [5]): inactive
